This note sets out measurements from ChEMBL document CHEMBL4725346, “Syntheses and Evaluation of New Bisacridine Derivatives for Dual Binding of G-Quadruplex and i-Motif in Regulating Oncogene c-myc Expression” (J Med Chem, 2020).

Assay [1] can be described thus: Stabilization of 5'-FAM/3'-TAMRA labeled hairpin DNA F10T (unknown origin) assessed as change in melting temperature at 1 uM by FRET assay (reference value: 59.1 degreeC).
For assay [2], the target named is Quadruplex DNA. The experiment in a line: Binding affinity to 5'-biotin labeled c-myc promoter G-quadruplex DNA Pu27 (unknown origin) by surface plasmon resonance method. The format is nucleic-acid assay. The method, boiled down: (§1)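 SPR: 5'-biotin DNA diluted to 1 μM and captured (1000 RU) on a sensor chip, with a blank cell as reference. Running buffers: Py33 in 20 mM MES pH 5.8, 100 mM KCl, 0.05% Tween-20; Pu27 and duplex in 50 mM Tris-HCl pH 7.4, 100 mM KCl. Six ligand concentrations serially diluted from DMSO stock. Association 260 s, dissociation 300 s at 25 °C; NaOH regeneration; blank sensorgrams subtracted.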
For orientation: In SPR one partner is held on a chip, and binding of the other changes the refractive index at the surface.

A further assay deals with dsDNA. The experiment in a line: Binding affinity to 5'-biotin labeled duplex DNA (unknown origin) by surface plasmon resonance method. The format is nucleic-acid assay. The method, boiled down:
as §1

Assay [3] has as its system Quadruplex DNA. As to the kind of experiment: Stabilization of c-myc promoter G-quadruplex DNA Pu27 (unknown origin) by 1H NMR spectra analysis. The format is nucleic-acid assay. The method, boiled down:
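1D ¹H NMR titration with water suppression at 25 °C on a 600 MHz spectrometer. DNA at 0.5 mM in 10% D₂O/90% H₂O: Pu27 in 10 mM Tris-HCl pH 7.4, Py33 in 1× BPES pH 6.4. Annealed at 95 °C for 5 min before titration; ligand stock in d₆-DMSO.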

Assay [4] in a line: Binding affinity to c-myc promoter i-motif DNA Py33 (unknown origin) at 20 uM by isothermal titration calorimetry. The method, boiled down:
(§2)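 ITC at 20 °C on degassed solutions. Cell held preformed DNA ([…]). Syringe held ligand in the same buffer (50 μM for Pu27, 20 μM for Py33). 28 injections of 10 μL at 4 min intervals. Heats of dilution from ligand-into-buffer runs subtracted before model fitting.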

For assay [5], the target named is Quadruplex DNA. As to the kind of experiment: Binding affinity to c-myc promoter G-quadruplex DNA Pu27 (unknown origin) at 50 uM by isothermal titration calorimetry. The assay is classed as nucleic-acid assay. The method, boiled down: as §2
The next assay has as its system A-375. The experiment in a line: Antiproliferative activity against human A-375 cells after 48 hrs by MTT assay. The assay is classed as functional, cell-based. Conditions: A-375, 48 h. The method, boiled down: (§3)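 Cells seeded at 5.0×10^3 per well, pre-incubated 12 h at 37 °C, 5% CO2, then exposed to compounds for 48 h; DMSO-only control. MTT (2.5 mg/mL) added for 4 h, formazan dissolved in DMSO, absorbance at 570 nm. Each dose tested in triplicate; IC50 from percentage survival relative to negative control.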

In a further assay the test system is HCT-116. As to the kind of experiment: Antiproliferative activity against human HCT-116 cells after 48 hrs by MTT assay. The assay is classed as functional, cell-based. Conditions: HCT-116, 48 h. The method, boiled down: as §3
(In general: Tetrazolium dyes change colour on reduction, which living cells bring about.)

For assay [6], the system named is Quadruplex DNA. The experiment in a line: Binding affinity to c-myc wild-type promoter G-quadruplex/i-motif (unknown origin) expressed in human SiHa cells assessed as reduction in c-myc transcription by measuring decrease in ratio of renilla/firefly luciferase activity at 1/3 IC50 after 48 hrs by dual-luciferase reporter assay. The format is cell-based. The method, boiled down: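 SiHa cells transfected with 200 ng psiCHECK2 plasmid carrying wild-type, mutant or deleted c-myc promoter. Compounds added 8 h after transfection, then incubated 48 h at 37 °C. Cells washed with ice-cold PBS; Renilla/firefly activity ratio read by dual-luciferase assay.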
(A reporter such as luciferase makes a cellular process visible.)

Assay [7] has as its system Quadruplex DNA. The experiment in a line: Binding affinity to c-myc promoter G-quadruplex/i-motif in human SiHa cells assessed as reduction in c-myc mRNA level at 1.25 uM incubated for 24 hrs by qRT-PCR analysis. On the set-up: scale not given: the % may be the effect or the level left. The format is cell-based. The method, boiled down: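 SiHa cells at 0, 0.625, 1.25 and 2.5 μM for 24 h; DMSO control. Total RNA extracted with TRIzol. 1.5 μg RNA reverse-transcribed with oligo dT18 and M-MLV (42 °C 60 min). PCR of 30 cycles (95/58/72 °C), products run on 1.2% agarose. β-actin as internal control; three repeats.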

The subject of assay [8] is Quadruplex DNA. As to the kind of experiment: Binding affinity to c-myc promoter G-quadruplex/i-motif in human SiHa cells assessed as reduction in c-myc mRNA level at 5 uM incubated for 24 hrs by qRT-PCR analysis. The assay is classed as cell-based. The arrangement: scale not given: the % may be the effect or the level left.
Assay [9] relates to Quadruplex DNA. The experiment in a line: Binding affinity to c-myc promoter G-quadruplex/i-motif in human SiHa cells assessed as reduction in c-myc expression at 1.25 uM incubated for 24 hrs by Western blot analysis. On the set-up: scale not given: the % may be the effect or the level left. The format is cell-based. The method, boiled down:
(§4)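 SiHa cells treated 24 h at 0, 0.625, 1.25 and 2.5 μM, then lysed in buffer with 1 mM PMSF. Protein measured by BCA, equal loads run on 8% gel and blotted to PVDF. Probed with anti-c-MYC and anti-β-actin (loading control), HRP anti-rabbit secondary, chemiluminescence read-out.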

The subject of assay [10] is Quadruplex DNA. As to the kind of experiment: Binding affinity to c-myc promoter G-quadruplex/i-motif in human SiHa cells assessed as reduction in c-myc expression at 2.5 uM incubated for 24 hrs by Western blot analysis. The assay is classed as cell-based. The arrangement: scale not given: the % may be the effect or the level left. The method, boiled down:
as §4

Assay [11] deals with SiHa. As to the kind of experiment: Induction of cell cycle arrest in human SiHa cells assessed as accumulation of cells at G2/M phase at 0.15 uM after 24 hrs by propidium iodide staining based flow cytometry (reference value: 29.71%). The format is functional.
The test system of assay [12] is SiHa. The experiment in a line: Induction of cell cycle arrest in human SiHa cells assessed as accumulation of cells at G0/G1 phase at 0.60 uM after 24 hrs by propidium iodide staining based flow cytometry (reference value: 42.28%). The assay is classed as functional. As to conditions: dose 0.6 µM.
The subject of assay [13] is SiHa. As to the kind of experiment: Induction of apoptosis in human SiHa cells assessed as necrotic cells at 0.6 uM after 24 hrs by annexin V/FITC-propidium iodide staining-based flow cytometric method ( Rvb = 0.1%). The format is functional.
In assay [14] the test system is SiHa. As to the kind of experiment: Induction of apoptosis in human SiHa cells assessed as late apoptotic cells at 1.2 uM after 24 hrs by annexin V/FITC-propidium iodide staining-based flow cytometric method ( Rvb = 0.4%). The assay is classed as functional.
In assay [15] the test system is SiHa. As to the kind of experiment: Induction of apoptosis in human SiHa cells assessed as necrotic cells at 1.2 uM after 24 hrs by annexin V/FITC-propidium iodide staining-based flow cytometric method ( Rvb = 0.1%). The format is functional.
In assay [16] the test system is SiHa. The experiment in a line: Induction of apoptosis in human SiHa cells assessed as late apoptotic cells at 2.4 uM after 24 hrs by annexin V/FITC-propidium iodide staining-based flow cytometric method ( Rvb = 0.4%). The format is functional.
Assay [17] deals with SiHa. As to the kind of experiment: Induction of apoptosis in human SiHa cells assessed as increase in cleaved caspase-9 level incubated for 24 hrs by Western blot analysis. The assay is classed as functional, cell-based. As to conditions: dose microM 0.6-2.4, time 24.0 hrs.
Assay [18] relates to CA46. The experiment in a line: Antiproliferative activity against human CA46 cells after 48 hrs by MTT assay. The format is functional, cell-based.
The subject of assay [19] is CA46. As to the kind of experiment: Induction of cell cycle arrest in human CA46 cells assessed as accumulation of cells at G2/M phase at 0.15 to 0.6 uM after 24 hrs by propidium iodide staining based flow cytometry. The assay is classed as functional. As to conditions: dose microM 0.15-0.6, time 24.0 hrs.
For assay [20], the system named is CA46. The experiment in a line: Induction of apoptosis in human CA46 cells at 0.6 to 2.4 uM after 24 hrs by propidium iodide staining based flow cytometry. The assay is classed as functional, cell-based. As to conditions: dose microM 0.6-2.4, time 24.0 hrs.
In assay [21] the test system is Quadruplex DNA. The experiment in a line: Binding affinity to 5'-biotin labeled c-myc promoter G-quadruplex DNA Pu27 (unknown origin) by UV titration method. The assay is classed as nucleic-acid assay.

Active and inactive are the calls of the source. The rule behind the calls is not given here. Some results are limits rather than exact numbers.

Turning to `Cc1ccc2nc3ccc(C)cc3c(NCCCNCCNCCCNc3c4cc(C)ccc4nc4ccc(C)cc34)c2c1`, the ΔTm in assay [1] was 4.5 °C. The Kd on Quadruplex DNA [2] is 7700 nM; on dsDNA, 18500 nM; in assay [4] it was 650 nM; on Quadruplex DNA [5], 810 nM. For the same compound, the outcome with Quadruplex DNA [3], in the assay on Quadruplex DNA [6] and in the assay with Quadruplex DNA [21] was Active. The IC50 turned out to be 280 nM in the assay on A-375 and 150 nM in the assay on HCT-116. Moreover, the Activity in the assay on Quadruplex DNA [7] is 40.1%; in the assay on Quadruplex DNA [8], less than 92.7%; in the assay on Quadruplex DNA [9] it was less than 39.8%; in the assay on Quadruplex DNA [10], less than 73.9%; in the assay on SiHa [11], 34.13%; in the assay with SiHa [12], 16.87%. Besides, the Activity was 0.5% in the assay on SiHa [13]; 18.7% in the assay with SiHa [14]; 4.6% in the assay with SiHa [15]; 27.5% in the assay with SiHa [16]; “Dose-dependent effect” with SiHa [17]. In addition, the result in the assay on CA46 [18], with CA46 [19] and with CA46 [20] was inactive.

For orientation: ΔTm means the change in melting temperature against a reference sample. For orientation: Kd means the constant that tells how readily two partners part at equilibrium. Broadly, the IC50 is the concentration that inhibits the measured activity by half.
